Laboratory results published in ChEMBL document CHEMBL5226362, “Screening for Cyclotides in Sri Lankan Medicinal Plants: Discovery, Characterization, and Bioactivity Screening of Cyclotides from Geophila repens” (J Nat Prod, 2023).
Converted amounts (≈) assume the structure as drawn. The source made the active and inactive calls. No cut-off for these calls is given here. Where a SMILES comes first, the peptide text is derived from it. Bridges are numbered along the chain shown (N, C = ends).

Legend:
Pseudomonas aeruginosa = assay: Antibacterial activity against Pseudomonas aeruginosa ATCC 27853 assessed as inhibition of bacterial growth at 6 to 12 hrs by dilution method; format: functional; conditions: time 6-12 hrs
Method in brief: (§1)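 Broth-free microdilution MIC assay. Microbes were grown overnight in 3% TSB at 37 °C, washed twice and resuspended in Tris buffer, then adjusted by A600 to 1 × 10⁶ cells/mL (about 50 000 cells/well). Cells were mixed 1:1 with 2-fold serial dilutions of peptide in Tris buffer (highest tested 32.5 μM) and held 5 h. Then 20% TSB was added and plates incubated 6–12 h at 37 °C, depending on organism. MIC was read as the lowest concentration giving 100% growth inhibition. Run in triplicate.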

Staphylococcus aureus = assay: Antibacterial activity against Staphylococcus aureus ATCC 29213 assessed as inhibition of bacterial growth at 6 to 12 hrs by dilution method; format: functional; conditions: time 6-12 hrs; method in brief: as §1
Candida albicans = assay: Antibacterial activity against Candida albicans ATCC 90028 assessed as inhibition of bacterial growth at 6 to 12 hrs by dilution method; format: functional; conditions: time 6-12 hrs; method in brief: as §1
Cell membrane = assay: Induction of bacterial inner membrane permeabilization in Escherichia coli assessed as carboxyfluorescein leakage measured for 45 mins by fluorescence based microplate reader assay; format: subcellular
Method in brief: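 Liposomes were made from E. coli polar lipid extract loaded with 100 mM carboxyfluorescein in 10 mM Tris, pH 7.4, extruded through 100 nm membranes and gel-filtered. They were added at 10 μM final lipid to 2-fold peptide dilutions in Tris at 37 °C, with no cumulative additions. Dequenching was monitored for 45 min and normalized to 0.16% Triton X-100 after baseline subtraction. Values are the mean ± SD of triplicates; EC50 came from a variable-slope sigmoidal fit against log concentration.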

U-937 [1] = assay: Cytotoxicity against human U-937 cells assessed as cell survival at 20 uM incubated for 72 hrs by FMCA assay; format: functional, cell-based
Method in brief: (§2)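 FMCA with U937 human lymphoma cells, about 20 000 cells/well, exposed to 2-fold peptide dilutions for 72 h at 37 °C in 5% CO₂. Cells were washed with PBS and given FDA in Q2 buffer (NaCl/HEPES, pH 7.4) for 40 min at 37 °C. Fluorescence was read at ex 485/em 538 nm. Viability was expressed as % of control after blank subtraction; IC50 came from a variable-slope sigmoidal fit against log concentration.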

U-937 [2] = assay: Cytotoxicity against human U-937 cells assessed as inhibition of cell growth incubated for 72 hrs by FMCA assay; format: functional, cell-based; conditions: U-937, 72 h
Method in brief: as §2, with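 “°C.” for “°C. Fluorescence was read at ex 485/em 538 nm.”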

MIC (Pseudomonas aeruginosa) [µM] | MIC (Staphylococcus aureus) [µM] | MIC (Candida albicans) [µM] | EC50 (Cell membrane) [nM] | Structure (SMILES) | Activity (U-937 [1]) | IC50 (U-937 [2]) [nM]
> 10 | > 10 | > 10 | 160 | CC[C@H](C)[C@@H]1NC(=O)[C@H](C(C)C)NC(=O)[C@H]([C@@H](C)O)NC(=O)[C@H]([C@@H](C)O)NC(=O)[C@H]([C@@H](C)CC)NC(=O)[C@H]2CSSC[C@@H]3NC(=O)[C@H](C(C)C)NC(=O)[C@H](CCCCN)NC(=O)[C@H](CC(=O)O)NC(=O)[C@H](CCCCN)NC(=O)[C@@H]4CSSC[C@H](NC(=O)[C@H](CO)NC(=O)[C@H](CCC(=O)O)NC(=O)CNC(=O)[C@H](CSSC[C@@H](NC(=O)CNC1=O)C(=O)N[C@@H](CO)C(=O)N4)NC(=O)[C@@H]1CCCN1C(=O)[C@H](C(C)C)NC(=O)CNC(=O)[C@H](CC(N)=O)NC(=O)[C@H]([C@@H](C)O)NC(=O)[C@H](Cc1ccc(O)cc1)NC3=O)C(=O)N[C@@H](C(C)C)C(=O)N[C@@H](Cc1ccccc1)C(=O)N[C@@H]([C@@H](C)CC)C(=O)N1CCC[C@H]1C(=O)N2 | Active | –
> 10 | > 10 | > 10 | 160 | CC[C@H](C)[C@@H]1NC(=O)[C@H](Cc2ccccc2)NC(=O)[C@H](C(C)C)NC(=O)[C@@H]2CSSC[C@@H]3NC(=O)[C@H](CO)NC(=O)[C@H]4CSSC[C@H](NC(=O)[C@@H]5CCCN5C(=O)[C@H](C(C)C)NC(=O)CNC(=O)[C@H](CC(N)=O)NC(=O)[C@H](CC(N)=O)NC(=O)[C@H](Cc5ccc(O)cc5)NC(=O)[C@H](CSSC[C@H](NC(=O)[C@@H]5CCCN5C1=O)C(=O)N[C@@H](Cc1ccccc1)C(=O)N[C@@H]([C@@H](C)O)C(=O)N[C@@H]([C@@H](C)O)C(=O)N[C@@H](C(C)C)C(=O)N[C@@H](C(C)C)C(=O)NCC(=O)N4)NC(=O)[C@H](C(C)C)NC(=O)[C@H](CCCCN)NC(=O)[C@H](CC(=O)O)NC(=O)[C@H](CCCCN)NC3=O)C(=O)NCC(=O)N[C@@H](CCC(=O)O)C(=O)N[C@@H](CO)C(=O)N2 | Active | –
> 10 | > 10 | > 10 | 140 | CC[C@H](C)[C@@H]1NC(=O)CNC(=O)[C@H](CC(N)=O)NC(=O)[C@H]([C@@H](C)CC)NC(=O)[C@H](Cc2ccc(O)cc2)NC(=O)[C@@H]2CSSC[C@H]3NC(=O)CNC(=O)[C@H](Cc4ccccc4)NC(=O)[C@H](Cc4ccc(O)cc4)NC(=O)[C@H](C)NC(=O)[C@@H]4CSSC[C@H](NC(=O)[C@H](CO)NC(=O)[C@H](CSSC[C@H](NC(=O)[C@H](C)NC1=O)C(=O)NCC(=O)N[C@@H](CCC(=O)O)C(=O)N[C@@H](CO)C(=O)N4)NC(=O)CNC(=O)[C@@H]1CCCN1C(=O)[C@H]([C@@H](C)CC)NC(=O)[C@H](Cc1c[nH]c4ccccc14)NC3=O)C(=O)N[C@@H](CCCCN)C(=O)N[C@@H](CC(=O)O)C(=O)N[C@@H](CCCCN)C(=O)N[C@@H](C(C)C)C(=O)N2 | Active | –
10 (≈ 31.4 µg/mL) | > 10 | > 10 | – | CC[C@H](C)[C@@H]1NC(=O)[C@H](C)NC(=O)[C@H](CO)NC(=O)[C@H](CO)NC(=O)[C@H]([C@@H](C)CC)NC(=O)[C@@H]2CSSC[C@@H]3NC(=O)[C@H](C(C)C)NC(=O)[C@H](CCCCN)NC(=O)[C@H](CO)NC(=O)[C@H](CCCCN)NC(=O)[C@@H]4CSSC[C@H](NC(=O)[C@H](CO)NC(=O)[C@H](CCC(=O)O)NC(=O)CNC(=O)[C@H](CSSC[C@H](NC(=O)CNC1=O)C(=O)N[C@@H](CO)C(=O)N4)NC(=O)[C@@H]1CCCN1C(=O)[C@H]([C@@H](C)CC)NC(=O)CNC(=O)[C@H](CC(N)=O)NC(=O)[C@H](CCCNC(=N)N)NC(=O)[C@H](Cc1ccc(O)cc1)NC3=O)C(=O)N[C@@H](C(C)C)C(=O)N[C@@H](Cc1c[nH]c3ccccc13)C(=O)N[C@@H]([C@@H](C)CC)C(=O)N1CCC[C@H]1C(=O)N2 (cyclo(AIGCSCKSKVCYRNGIPCGESCVWIPCISS); disulfide 4-18, 6-22, 11-27) | – | 260
